# In ChEMBL document CHEMBL1143911, “Studies on quinones. Part 42: Synthesis of furylquinone and hydroquinones with antiproliferative activity against human tumor cell lines” (2008):
# Experiments:
# Assay type in all cases: functional
# NCI-H460 = assay: Cytotoxicity against human NCI-H460 cells after 48 hrs; conditions: NCI-H460, 48 h
# In short: (§1)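 Adherent cells kept in RPMI-1640 with 5% heat-inactivated FBS, 2 mM glutamine and 50 µg/mL gentamycin at 37 °C, 5% CO2. Plated at 7.5 × 10⁴ cells/mL, attached overnight, then given five concentrations (maximum 150 µM; DMSO stocks diluted in medium) for 48 h. Fixed in situ, SRB-stained, absorbance at 492 nm. GI50 (50% inhibition of net growth) taken from dose–response curves.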
# SF-268 = assay: Cytotoxicity against human SF268 cells after 48 hrs; conditions: SF-268, 48 h
# In short: as §1, with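 “1.5” for “7.5”, “10⁵” for “10⁴”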
# MCF7 = assay: Cytotoxicity against human MCF7 cells after 48 hrs; conditions: MCF7, 48 h
# In short: as §1, with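 “1.5” for “7.5”, “10⁵” for “10⁴”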
Compound,GI50 (NCI-H460) [µM],GI50 (SF-268) [µM],GI50 (MCF7) [µM]
CN(C)/N=C/c1ccc(C2=CC(=O)C=CC2=O)o1,148,100,33.5
CN(C)/N=C/c1ccc(C2=C(Cl)C(=O)c3ccccc3C2=O)o1,10.9,9.3,8.1
CN(C)/N=C/c1ccc(-c2c(O)ccc(O)c2C=O)o1,93,38.3,29.4
O=Cc1c(O)ccc(O)c1Cl,122,18.8,15.6
O=Cc1ccc(-c2c(O)ccc(O)c2C=O)o1,80.2,35.8,20.3
CN(C)/N=C/c1ccc(C2=CC(=O)c3ccccc3C2=O)o1,6.8,6.5,7.7
CCCCSc1c(O)ccc(O)c1C(C)=O,63.3,27.5,29.2
COC1=CC(=O)C(c2ccc(/C=N/N(C)C)o2)=CC1=O,27.2,9.1,8.2
COc1cccc2c1C(=O)c1c(O)c3c(c(O)c1C2=O)C[C@@](O)(C(=O)CO)C[C@@H]3O[C@H]1C[C@H](N)[C@H](O)[C@H](C)O1 [DOXORUBICIN],0.094,0.093,0.0428
